Laboratory results published in ChEMBL document CHEMBL1140304, “Design and synthesis of potent inhibitors of plasmepsin I and II: X-ray crystal structure of inhibitor in complex with plasmepsin II” (J Med Chem, 2005).

Legend:
[1] = tested on: Plasmodium falciparum; experiment: Percentage inhibition of parasite growth in human erythrocytes at 5 uM; assay type: functional
Outline: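 Synchronous P. falciparum 3D7 early trophozoites at ~1% haematocrit and 1% parasitaemia, with [3H]hypoxanthine at 10 µCi/mL. Compound (1-5 µM final) or DMSO (max 1% v/v) was added. Cultures ran 30 h at 37 °C in gassed boxes to mature schizonts, then were harvested onto filters for β-counting. Uptake was expressed relative to DMSO controls; four independent experiments.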

[2] = target: Plasmepsin II (Plasmodium falciparum, UniProt P46925); experiment: Inhibitory concentration against the plasmepsin-2 of Plasmodium falciparum
Sequence of Plasmepsin II (P46925 whole entry): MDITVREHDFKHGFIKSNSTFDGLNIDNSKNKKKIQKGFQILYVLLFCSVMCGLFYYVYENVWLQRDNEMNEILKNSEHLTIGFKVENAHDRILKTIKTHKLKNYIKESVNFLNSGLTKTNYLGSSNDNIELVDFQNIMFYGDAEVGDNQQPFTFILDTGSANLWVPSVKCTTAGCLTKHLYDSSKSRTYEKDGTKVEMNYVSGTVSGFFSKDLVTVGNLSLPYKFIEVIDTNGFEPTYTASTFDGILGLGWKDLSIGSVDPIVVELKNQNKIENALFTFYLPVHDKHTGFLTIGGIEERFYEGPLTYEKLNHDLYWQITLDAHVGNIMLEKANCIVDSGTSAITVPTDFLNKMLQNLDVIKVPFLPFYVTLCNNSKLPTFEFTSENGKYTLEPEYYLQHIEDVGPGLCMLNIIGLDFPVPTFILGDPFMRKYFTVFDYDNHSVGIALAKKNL
Outline: (§1)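 Fluorogenic assay in 100 mM sodium acetate (pH 4.5), 10% glycerol and 0.01% Tween 20, with 3 µM DABCYL/EDANS peptide substrate. Enzymes: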

[3] = target: Cathepsin D (Homo sapiens, UniProt P07339); experiment: Inhibitory concentration against the human Cathepsin D; outline: as §1
Sequence of Cathepsin D (P07339 65-162 limits assumed): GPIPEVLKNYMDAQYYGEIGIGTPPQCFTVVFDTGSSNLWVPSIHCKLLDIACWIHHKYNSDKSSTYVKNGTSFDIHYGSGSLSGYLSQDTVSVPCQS
Sequence of Cathepsin D (P07339 169-412 limits assumed): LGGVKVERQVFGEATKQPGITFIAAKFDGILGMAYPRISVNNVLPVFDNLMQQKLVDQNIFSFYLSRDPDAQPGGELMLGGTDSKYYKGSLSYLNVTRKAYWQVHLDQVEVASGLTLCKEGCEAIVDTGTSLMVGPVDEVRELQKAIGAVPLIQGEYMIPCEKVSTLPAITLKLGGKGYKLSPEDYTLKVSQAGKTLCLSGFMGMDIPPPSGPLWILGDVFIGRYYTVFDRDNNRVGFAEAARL

[4] = target: Plasmepsin I (Plasmodium falciparum, UniProt P39898); experiment: Inhibitory concentration against the plasmepsin-1 of Plasmodium falciparum; outline: as §1
Sequence of Plasmepsin I (P39898 whole entry): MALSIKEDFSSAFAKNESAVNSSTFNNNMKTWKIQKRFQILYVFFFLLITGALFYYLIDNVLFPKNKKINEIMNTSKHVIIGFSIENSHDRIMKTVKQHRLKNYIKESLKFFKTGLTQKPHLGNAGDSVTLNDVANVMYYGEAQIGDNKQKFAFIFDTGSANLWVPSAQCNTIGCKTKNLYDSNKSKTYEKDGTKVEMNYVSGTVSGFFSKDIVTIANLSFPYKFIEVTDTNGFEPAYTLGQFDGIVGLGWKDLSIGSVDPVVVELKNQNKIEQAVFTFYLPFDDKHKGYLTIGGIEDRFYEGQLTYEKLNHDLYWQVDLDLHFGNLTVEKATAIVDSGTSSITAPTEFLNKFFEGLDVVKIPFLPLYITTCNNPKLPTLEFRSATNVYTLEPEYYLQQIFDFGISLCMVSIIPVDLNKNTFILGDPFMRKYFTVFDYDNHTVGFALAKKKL

Ki [2] [nM]	Ki [3] [nM]	Ki [4] [nM]	Structure (SMILES)	inhibition at 5 µM [1] [%]
–	–	–	COc1cccc(CCNC(=O)C[C@H](O)[C@H](COCc2ccc(Br)cc2)NC(=O)c2c(F)cc(F)cc2F)c1	29
13	241	1	CCCCNC(=O)C[C@H](O)[C@H](COCc1ccc(-c2ccsc2)cc1)NC(=O)[C@@H](NC(=O)c1ccccn1)C(C)C	9
214	> 3600	188	O=C(C[C@H](O)[C@H](COCc1ccc(-c2ccccc2)cc1)NC(=O)c1c(F)cc(F)cc1F)NC1CCCCC1	–
5.7	32	1	CC(C)C[C@H](NC(=O)[C@H](C)NC(=O)C[C@H](O)[C@H](COCc1cccc(Br)c1)NC(=O)[C@@H](NC(=O)c1ccccn1)C(C)C)C(N)=O	55
–	–	–	CC(C)C[C@H](NC(=O)[C@H](C)NC(=O)C[C@H](O)[C@H](COCc1ccc(Br)cc1)NC(=O)[C@@H](NC(=O)c1ccccn1)C(C)C)C(N)=O	51
693	1880	221	COc1cccc(CCNC(=O)C[C@H](O)[C@H](COCc2ccc(-c3ccsc3)cc2)NC(=O)c2c(F)cc(F)cc2F)c1	–
–	–	–	O=C(C[C@H](O)[C@H](COCc1ccc(Br)cc1)NC(=O)c1c(F)cc(F)cc1F)NC1CCCCC1	0
0.9	2.5	0.3	CC(C)C[C@H](NC(=O)[C@H](C)NC(=O)C[C@H](O)[C@H](COCc1ccc(-c2ccccc2)cc1)NC(=O)[C@@H](NC(=O)c1ccccn1)C(C)C)C(N)=O	70
16	481	1.9	CCCCNC(=O)C[C@H](O)[C@H](COCc1ccc(-c2ccccc2)cc1)NC(=O)[C@@H](NC(=O)c1ccccn1)C(C)C	–
45	685	2.7	CCCCNC(=O)C[C@H](O)[C@H](COCc1ccc(-c2ccc3c(c2)OCO3)cc1)NC(=O)[C@@H](NC(=O)c1ccccn1)C(C)C	–
308	> 5900	116	COc1cccc(CCNC(=O)C[C@H](O)[C@H](COCc2ccc(-c3ccccc3)cc2)NC(=O)c2c(F)cc(F)cc2F)c1	–
–	–	–	CC(C)C[C@H](NC(=O)[C@H](C)NC(=O)C[C@H](O)[C@H](COCc1ccc(Br)cc1)NC(=O)c1c(F)cc(F)cc1F)C(N)=O	10
1.1	3.2	0.3	CC(C)C[C@H](NC(=O)[C@H](C)NC(=O)C[C@H](O)[C@H](COCc1ccc(-c2ccsc2)cc1)NC(=O)[C@@H](NC(=O)c1ccccn1)C(C)C)C(N)=O	46
260	4940	278	O=C(C[C@H](O)[C@H](COCc1ccc(-c2ccsc2)cc1)NC(=O)c1c(F)cc(F)cc1F)NC1CCCCC1	–
1.9	1.6	0.4	CC(C)C[C@H](NC(=O)[C@H](C)NC(=O)C[C@H](O)[C@H](COCc1cccc(-c2ccsc2)c1)NC(=O)[C@@H](NC(=O)c1ccccn1)C(C)C)C(N)=O	65
55	1440	2.1	CC(C)C[C@H](NC(=O)[C@H](C)NC(=O)C[C@H](O)[C@H](COCc1ccc(-c2ccsc2)cc1)NC(=O)c1c(F)cc(F)cc1F)C(N)=O	–
48	1730	5.9	CC(C)C[C@H](NC(=O)[C@H](C)NC(=O)C[C@H](O)[C@H](COCc1ccc(-c2ccccc2)cc1)NC(=O)c1c(F)cc(F)cc1F)C(N)=O	–
19	2700	3.3	CC(C)C[C@H](NC(=O)[C@H](C)NC(=O)C[C@H](O)[C@H](COCc1ccc(-c2ccc3c(c2)OCO3)cc1)NC(=O)c1c(F)cc(F)cc1F)C(N)=O	–
4.4	3.9	0.7	CC(C)C[C@H](NC(=O)[C@H](C)NC(=O)C[C@H](O)[C@H](COCc1cccc(-c2ccccc2)c1)NC(=O)[C@@H](NC(=O)c1ccccn1)C(C)C)C(N)=O	–
1.1	0.7	0.4	CC(C)C[C@H](NC(=O)[C@H](C)NC(=O)C[C@H](O)[C@H](COCc1ccc(-c2ccc3c(c2)OCO3)cc1)NC(=O)[C@@H](NC(=O)c1ccccn1)C(C)C)C(N)=O	83
